The record followed here is ChEMBL document CHEMBL4808175 (J Med Chem, 2021).

Calls of active or inactive are those of the source. The rule behind the calls is not given here. Where only a bound is given, the exact number is not on record here.

For series [1], the target named is T1, cAMP and cAMP-inhibited cGMP 3',5'-cyclic phosphodiesterase 10A (Homo sapiens, UniProt Q9Y233). Description: Inhibition of recombinant GST-tagged full length PDE10A2 (unknown origin) expressed in baculovirus infected Sf9 insect cells using TAMRA-cGMP as substrate incubated for 1.5 hrs by IMAP-FP assay. The method, boiled down:
(§1)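 PDE enzymes incubated with compound or vehicle and 50 nM TAMRA-cGMP or FAM-cAMP substrate for 1.5 h at 30 °C. Activity read by IMAP fluorescence polarization. IC50 from 10 concentrations, at least two replicates each, fitted by four-parameter logistic. Dose–response repeated at least twice; mean of at least two experiments.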

The target of series [2] is High affinity cAMP-specific and IBMX-insensitive 3',5'-cyclic phosphodiesterase 8A (Homo sapiens, UniProt O60658). Description: Inhibition of recombinant GST-tagged full length PDE8A1 (unknown origin) expressed in baculovirus infected Sf9 insect cells using FAM-cAMP as substrate incubated for 1.5 hrs by IMAP-FP assay. The method, boiled down: as §1
Series [3] deals with T2, cGMP-specific 3',5'-cyclic phosphodiesterase (Homo sapiens, UniProt O76074). The series can be described thus: Inhibition of recombinant 6His-tagged PDE5A1 catalytic domain (unknown origin) expressed in Escherichia coli using TAMRA-cGMP or FAM-cAMP as substrate incubated for 1.5 hrs by IMAP-FP assay.
Series [4] in a line: Observed AUC (0 to infinity) in C57BL/6N mouse at 150 mg/kg, po administered as single dose measured up to 8 hrs by LC-MS/MS analysis. The format is ADME, organism-based. More on the design: route oral, dose 150 mg/kg, time <=8. Conditions: in vivo.
A short description of series [5]: Toxicity in athymic nude-Foxn1nu mouse assessed as drug tolerance at 50 to 150 mg/kg, po bid for 28 days. In kind it is organism-based. To be noted: in vivo, 672 h, dose 50-150 mg/kg, time 28 day. Summed up: (§2)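 Female athymic nude-Foxn1nu mice, 8–9 weeks, 18–24 g, n=4 per group. Oral gavage at 50, 100 or 150 mg/kg twice daily, or vehicle, for 28 days. Formulation ethanol/water/Maalox (7:3:90, v/v/v). Toxicity signs monitored daily. Body weight recorded daily in week 1, then twice weekly, as percent change from starting weight.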

The target of series [6] is T3, Cone cGMP-specific 3',5'-cyclic phosphodiesterase subunit alpha' (Homo sapiens, UniProt P51160). The series can be described thus: Inhibition of recombinant full length GST-tagged PDE6C (unknown origin) expressed in baculovirus infected Sf9 insect cells using TAMRA-cGMP as substrate incubated for 1.5 hrs by IMAP-FP assay. The method, boiled down: as §1
Series [7] can be described thus: Half life in C57BL/6N mouse at 150 mg/kg, po administered as single dose measured up to 8 hrs by LC-MS/MS analysis. To be noted: in vivo. The format is ADME, organism-based.
Series [8] can be described thus: Observed volume of distribution in C57BL/6N mouse at 150 mg/kg, po administered as single dose measured up to 8 hrs by LC-MS/MS analysis. In kind it is ADME, organism-based. To be noted: in vivo.
Series [9] in a line: Cmax in C57BL/6N mouse at 150 mg/kg, po administered as single dose measured up to 8 hrs by LC-MS/MS analysis. More on the design: route oral, dose 150 mg/kg, time <=8. To be noted: in vivo. In kind it is ADME, organism-based.
For series [10], the target named is T4, Dual specificity calcium/calmodulin-dependent 3',5'-cyclic nucleotide phosphodiesterase 1A (Homo sapiens, UniProt P54750). The series can be described thus: Inhibition of recombinant full length GST-tagged PDE1A (unknown origin) expressed in baculovirus infected Sf9 insect cells using TAMRA-cGMP as substrate incubated for 1.5 hrs by IMAP-FP assay. The method, boiled down: as §1

The target of series [11] is 3',5'-cyclic-AMP phosphodiesterase 4B (Homo sapiens, UniProt Q07343). Description: Inhibition of recombinant full length GST-tagged PDE4B2 (unknown origin) expressed in baculovirus infected Sf9 insect cells using FAM-cAMP as substrate incubated for 1.5 hrs by IMAP-FP assay. The method, boiled down: as §1
Series [12] in a line: Toxicity in athymic nude-Foxn1nu mouse at 50 to 150 mg/kg, po bid for 28 days. To be noted: in vivo, 672 h, dose 50-150 mg/kg, time 28 day. In kind it is organism-based. Summed up: as §2
Series [13] addresses T4, Dual specificity calcium/calmodulin-dependent 3',5'-cyclic nucleotide phosphodiesterase 1A. The series can be described thus: Inhibition of recombinant full length GST-tagged PDE1A (unknown origin) expressed in baculovirus infected Sf9 insect cells using FAM-cAMP as substrate incubated for 1.5 hrs by IMAP-FP assay. The method, boiled down:
as §1

Series [14] in a line: AUC (0 to 8 hrs) in C57BL/6N mouse at 150 mg/kg, po administered as single dose measured up to 8 hrs by LC-MS/MS analysis. In kind it is ADME, organism-based. On the set-up: route oral, dose 150 mg/kg, time <=8. To be noted: in vivo.
Series [15] can be described thus: Protein binding in human plasma assessed as bound fraction by HPLC-MS/MS analysis. In kind it is ADME, cell-free. To be noted: read-out: PPB (converted). Summed up: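 Human plasma spiked with compound at 10 μM, 1% DMSO final. Dialyzed against PBS pH 7.4 for 4 h at 37 °C. Both compartments diluted, acetonitrile-precipitated and quantified by HPLC-MS/MS. An undialyzed spiked control served for recovery; duplicates.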

A short description of series [16]: Elimination rate constant in C57BL/6N mouse at 150 mg/kg, po administered as single dose measured up to 8 hrs by LC-MS/MS analysis. To be noted: in vivo. The format is ADME, organism-based.
A short description of series [17]: Tmax in C57BL/6N mouse at 150 mg/kg, po administered as single dose measured up to 8 hrs by LC-MS/MS analysis. The format is ADME, organism-based. Conditions: in vivo.
Series [18] can be described thus: Toxicity in athymic nude-Foxn1nu mouse assessed as body weight loss at 50 to 150 mg/kg, po bid measured immediately relative to control. In kind it is organism-based. To be noted: in vivo, dose 50-150 mg/kg. The method, boiled down:
as §2

For series [19], the target named is T3, Cone cGMP-specific 3',5'-cyclic phosphodiesterase subunit alpha'. The series can be described thus: Inhibition of recombinant full length GST-tagged PDE6C (unknown origin) expressed in baculovirus infected Sf9 insect cells at 15 uM using TAMRA-cGMP as substrate incubated for 1.5 hrs by IMAP-FP assay relative to control. The method, boiled down:
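PDE6 activity measured at a single 15 μM compound concentration with TAMRA-cGMP substrate. Incubated 1.5 h at 30 °C and read by IMAP fluorescence polarization; percent inhibition relative to control.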

Series [20] concerns the target Dual 3',5'-cyclic-AMP and -GMP phosphodiesterase 11A (Homo sapiens, UniProt Q9HCR9). Description: Inhibition of recombinant GST-tagged full length PDE11A4 (unknown origin) expressed in baculovirus infected Sf9 insect cells using TAMRA-cGMP as substrate incubated for 1.5 hrs by IMAP-FP assay. Summed up: as §1
For series [21], the target named is T1, cAMP and cAMP-inhibited cGMP 3',5'-cyclic phosphodiesterase 10A. Description: Inhibition of recombinant GST-tagged full length PDE10A2 (unknown origin) expressed in baculovirus infected Sf9 insect cells using FAM-cAMP as substrate incubated for 1.5 hrs by IMAP-FP assay. Summed up:
as §1

The target of series [22] is High affinity cGMP-specific 3',5'-cyclic phosphodiesterase 9A (Homo sapiens, UniProt O76083). Description: Inhibition of recombinant GST-tagged full length PDE9A2 (unknown origin) expressed in baculovirus infected Sf9 insect cells using substrate incubated for 1.5 hrs by IMAP-FP assay.
The target in series [23] is cGMP-dependent 3',5'-cyclic phosphodiesterase (Homo sapiens, UniProt O00408). Description: Inhibition of recombinant full length GST-tagged PDE2A (unknown origin) expressed in baculovirus infected Sf9 insect cells using TAMRA-cGMP as substrate incubated for 1.5 hrs by IMAP-FP assay. The method, boiled down: as §1
For series [24], the target named is T2, cGMP-specific 3',5'-cyclic phosphodiesterase. Description: Competitive inhibition of recombinant 6His-tagged PDE5A1 catalytic domain (unknown origin) expressed in Escherichia coli assessed as increase in apparent Km up to 40 nM using varying levels TAMRA-cGMP or FAM-cAMP as substrate. To be noted: dose nM <=40.

T4 sequence (P54750 whole entry): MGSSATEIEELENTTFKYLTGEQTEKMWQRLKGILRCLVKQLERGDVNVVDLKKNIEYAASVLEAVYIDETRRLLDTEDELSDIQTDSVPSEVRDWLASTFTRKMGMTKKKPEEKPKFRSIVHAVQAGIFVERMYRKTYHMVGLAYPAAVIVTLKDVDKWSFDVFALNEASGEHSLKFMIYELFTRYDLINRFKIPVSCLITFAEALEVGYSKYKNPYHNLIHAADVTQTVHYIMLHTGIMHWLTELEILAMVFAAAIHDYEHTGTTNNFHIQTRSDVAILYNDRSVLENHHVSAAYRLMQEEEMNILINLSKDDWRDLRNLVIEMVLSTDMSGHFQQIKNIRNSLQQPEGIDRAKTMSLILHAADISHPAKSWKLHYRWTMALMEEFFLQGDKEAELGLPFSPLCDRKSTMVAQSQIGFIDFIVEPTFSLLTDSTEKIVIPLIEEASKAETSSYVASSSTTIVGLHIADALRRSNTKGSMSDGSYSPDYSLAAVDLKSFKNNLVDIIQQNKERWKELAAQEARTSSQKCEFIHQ
T3 sequence (P51160 whole entry): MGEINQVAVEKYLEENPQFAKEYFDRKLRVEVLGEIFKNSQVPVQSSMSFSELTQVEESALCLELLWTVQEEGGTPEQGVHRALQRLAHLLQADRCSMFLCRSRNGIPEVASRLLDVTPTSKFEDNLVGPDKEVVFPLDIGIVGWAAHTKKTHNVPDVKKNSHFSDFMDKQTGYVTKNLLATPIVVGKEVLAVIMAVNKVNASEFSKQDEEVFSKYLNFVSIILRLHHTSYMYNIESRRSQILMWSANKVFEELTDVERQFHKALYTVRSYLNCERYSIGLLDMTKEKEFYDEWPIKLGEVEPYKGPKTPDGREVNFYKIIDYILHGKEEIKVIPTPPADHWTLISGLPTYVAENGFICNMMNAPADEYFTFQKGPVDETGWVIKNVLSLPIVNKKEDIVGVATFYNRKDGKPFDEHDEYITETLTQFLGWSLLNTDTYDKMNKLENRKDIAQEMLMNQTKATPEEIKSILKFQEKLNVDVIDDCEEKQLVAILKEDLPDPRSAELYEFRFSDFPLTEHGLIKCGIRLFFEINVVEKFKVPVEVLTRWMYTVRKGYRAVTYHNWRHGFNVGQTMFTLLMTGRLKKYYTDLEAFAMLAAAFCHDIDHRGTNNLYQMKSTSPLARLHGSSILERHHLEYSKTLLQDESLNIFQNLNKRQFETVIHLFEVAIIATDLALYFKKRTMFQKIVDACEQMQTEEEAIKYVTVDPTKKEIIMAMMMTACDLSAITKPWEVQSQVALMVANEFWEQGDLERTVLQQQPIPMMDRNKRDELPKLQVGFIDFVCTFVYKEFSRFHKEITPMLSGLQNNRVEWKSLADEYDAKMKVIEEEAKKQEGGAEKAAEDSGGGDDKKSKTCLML
T1 sequence (Q9Y233 whole entry): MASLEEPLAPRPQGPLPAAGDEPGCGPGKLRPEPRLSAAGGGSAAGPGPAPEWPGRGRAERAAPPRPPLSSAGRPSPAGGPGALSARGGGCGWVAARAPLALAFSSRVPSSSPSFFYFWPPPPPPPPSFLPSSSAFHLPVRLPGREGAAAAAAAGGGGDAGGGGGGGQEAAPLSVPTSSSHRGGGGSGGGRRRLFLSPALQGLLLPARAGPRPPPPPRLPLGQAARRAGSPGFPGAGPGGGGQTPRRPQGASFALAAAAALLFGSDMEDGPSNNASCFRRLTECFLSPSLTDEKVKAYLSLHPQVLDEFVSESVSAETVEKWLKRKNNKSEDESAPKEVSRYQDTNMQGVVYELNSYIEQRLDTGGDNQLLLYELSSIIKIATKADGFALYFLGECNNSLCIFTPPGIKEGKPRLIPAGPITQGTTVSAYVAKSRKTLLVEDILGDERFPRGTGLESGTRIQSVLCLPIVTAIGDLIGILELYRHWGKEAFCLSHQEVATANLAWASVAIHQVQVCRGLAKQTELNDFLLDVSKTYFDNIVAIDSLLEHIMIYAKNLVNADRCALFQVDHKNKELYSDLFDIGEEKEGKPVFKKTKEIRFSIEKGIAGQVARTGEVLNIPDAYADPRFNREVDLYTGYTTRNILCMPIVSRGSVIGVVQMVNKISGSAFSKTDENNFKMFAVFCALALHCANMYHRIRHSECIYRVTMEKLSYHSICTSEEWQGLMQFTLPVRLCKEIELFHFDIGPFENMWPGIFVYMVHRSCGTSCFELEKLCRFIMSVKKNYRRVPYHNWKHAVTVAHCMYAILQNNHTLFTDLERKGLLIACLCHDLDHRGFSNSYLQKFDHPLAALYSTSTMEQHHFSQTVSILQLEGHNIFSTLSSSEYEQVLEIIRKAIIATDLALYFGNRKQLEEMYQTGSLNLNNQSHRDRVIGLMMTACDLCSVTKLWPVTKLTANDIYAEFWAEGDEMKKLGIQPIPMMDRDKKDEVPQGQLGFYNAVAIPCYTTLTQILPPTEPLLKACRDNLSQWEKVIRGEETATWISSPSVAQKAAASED
High affinity cAMP-specific and IBMX-insensitive 3',5'-cyclic phosphodiesterase 8A, sequence (O60658 whole entry, the tested form may be a part): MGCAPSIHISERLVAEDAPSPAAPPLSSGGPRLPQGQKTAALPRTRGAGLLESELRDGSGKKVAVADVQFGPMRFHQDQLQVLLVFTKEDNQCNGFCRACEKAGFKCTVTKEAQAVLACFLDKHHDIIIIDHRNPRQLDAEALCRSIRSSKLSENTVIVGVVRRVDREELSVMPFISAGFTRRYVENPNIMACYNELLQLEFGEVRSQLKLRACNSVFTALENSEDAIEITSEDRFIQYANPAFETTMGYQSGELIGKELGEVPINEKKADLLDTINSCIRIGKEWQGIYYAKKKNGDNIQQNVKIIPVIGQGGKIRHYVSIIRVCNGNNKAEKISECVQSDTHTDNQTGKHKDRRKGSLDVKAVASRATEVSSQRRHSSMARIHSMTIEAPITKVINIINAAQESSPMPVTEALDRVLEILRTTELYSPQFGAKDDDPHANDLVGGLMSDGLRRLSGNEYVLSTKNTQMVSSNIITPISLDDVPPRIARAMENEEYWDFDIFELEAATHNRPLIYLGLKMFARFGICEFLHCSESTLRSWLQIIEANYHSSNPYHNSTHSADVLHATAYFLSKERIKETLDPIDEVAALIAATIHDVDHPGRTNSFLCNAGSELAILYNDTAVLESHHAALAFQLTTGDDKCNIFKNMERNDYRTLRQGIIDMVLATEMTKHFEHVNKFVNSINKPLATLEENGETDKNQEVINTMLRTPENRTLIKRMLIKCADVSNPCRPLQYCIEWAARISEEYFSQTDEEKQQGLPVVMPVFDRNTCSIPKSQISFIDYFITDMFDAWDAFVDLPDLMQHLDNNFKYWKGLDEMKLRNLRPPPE
cGMP-dependent 3',5'-cyclic phosphodiesterase, sequence (O00408 whole entry, the tested form may be a part): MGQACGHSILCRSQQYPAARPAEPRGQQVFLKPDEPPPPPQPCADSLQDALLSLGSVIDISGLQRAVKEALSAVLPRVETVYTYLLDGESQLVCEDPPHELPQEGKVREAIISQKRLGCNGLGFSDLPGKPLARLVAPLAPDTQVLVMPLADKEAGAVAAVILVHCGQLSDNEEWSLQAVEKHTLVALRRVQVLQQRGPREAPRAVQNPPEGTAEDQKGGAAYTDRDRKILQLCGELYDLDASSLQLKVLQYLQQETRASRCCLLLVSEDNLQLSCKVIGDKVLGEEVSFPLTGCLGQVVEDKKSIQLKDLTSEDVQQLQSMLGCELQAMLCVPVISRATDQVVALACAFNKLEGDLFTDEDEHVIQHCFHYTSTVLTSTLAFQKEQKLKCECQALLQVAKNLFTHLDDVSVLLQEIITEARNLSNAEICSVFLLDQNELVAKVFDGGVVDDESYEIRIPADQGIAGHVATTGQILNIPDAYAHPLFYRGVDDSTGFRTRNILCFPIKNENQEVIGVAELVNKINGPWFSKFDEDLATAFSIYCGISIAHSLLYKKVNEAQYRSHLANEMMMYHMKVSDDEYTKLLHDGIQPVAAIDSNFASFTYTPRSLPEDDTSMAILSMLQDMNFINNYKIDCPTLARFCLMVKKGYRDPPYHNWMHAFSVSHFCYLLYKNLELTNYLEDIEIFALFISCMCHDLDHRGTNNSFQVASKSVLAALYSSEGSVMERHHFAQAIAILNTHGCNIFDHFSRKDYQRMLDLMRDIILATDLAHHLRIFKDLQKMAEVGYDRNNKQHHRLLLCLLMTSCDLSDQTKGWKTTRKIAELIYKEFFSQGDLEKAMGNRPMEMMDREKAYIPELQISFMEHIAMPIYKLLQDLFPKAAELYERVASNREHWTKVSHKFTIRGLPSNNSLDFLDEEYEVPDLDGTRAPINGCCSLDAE
3',5'-cyclic-AMP phosphodiesterase 4B, sequence (Q07343 whole entry): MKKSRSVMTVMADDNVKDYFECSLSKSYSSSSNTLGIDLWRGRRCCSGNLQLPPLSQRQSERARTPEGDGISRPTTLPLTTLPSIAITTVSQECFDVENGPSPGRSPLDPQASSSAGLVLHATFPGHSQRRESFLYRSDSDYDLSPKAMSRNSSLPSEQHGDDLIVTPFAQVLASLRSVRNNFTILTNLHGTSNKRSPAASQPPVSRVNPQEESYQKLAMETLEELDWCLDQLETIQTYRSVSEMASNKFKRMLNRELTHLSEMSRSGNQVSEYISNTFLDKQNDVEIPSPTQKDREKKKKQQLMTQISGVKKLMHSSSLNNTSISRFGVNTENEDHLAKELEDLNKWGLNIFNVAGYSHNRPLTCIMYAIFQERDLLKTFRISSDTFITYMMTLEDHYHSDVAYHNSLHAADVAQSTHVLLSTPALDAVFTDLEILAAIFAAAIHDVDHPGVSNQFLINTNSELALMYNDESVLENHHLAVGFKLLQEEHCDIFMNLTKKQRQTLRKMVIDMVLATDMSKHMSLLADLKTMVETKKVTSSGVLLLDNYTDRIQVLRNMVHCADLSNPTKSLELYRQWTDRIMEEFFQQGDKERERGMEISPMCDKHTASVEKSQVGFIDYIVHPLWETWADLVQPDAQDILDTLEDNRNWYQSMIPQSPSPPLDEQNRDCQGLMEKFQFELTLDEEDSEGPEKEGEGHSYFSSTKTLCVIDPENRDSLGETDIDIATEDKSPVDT

Take `COc1c(F)cc(C2CC(C(C)(C)C)=NN2c2ccc(C(=O)N3CCN(C)CC3)cc2)cc1F` (centres undefined): the IC50 in series [1] is above 10 µM; in series [2] it was above 10 µM; in series [3], above 1000 nM; in series [6], above 10 µM; in series [10], above 10 µM; in [11], above 10 µM. The IC50 in series [13], in series [20], in [21], in series [22] and in series [23] was above 10 µM in each case. Moreover, the area under the curve AUC(0-inf) in [4] is 16200 ng·h/mL. Moreover, the Activity result in series [5] is listed as “Non-Toxic”; in series [12] it was “Non-Toxic”; in series [18], below 5%. In series [7], this molecule gave a half-life of 140 min. Also, in series [8], the Vd was 625 mL. This molecule registered a Cmax in series [9] of 4000 ng/mL. This molecule also registered an AUC(0-t) in [14] of 14100 ng·h/mL. In addition, in series [15], the fraction unbound was 0.02. The k el at 8 h in [16] was 8.33e-05 s⁻¹. Besides, in series [17], the Tmax was found to be 2 h. In series [19], the inhibition turned out to be 50%. In [24], the inhibition entry was “Active”.
